Bioassay records: PubChem BioAssay, several laboratories
A selection: hits, their analogues and other compounds. The true share with any hit is near 10%.
WT yeast gro inh = growth inhibition of WT yeast, mitochondrial fusion screen | mitochondrial fusion phenotypic screen, WT strain | inhibition, % at 10 µM | 190,000 compounds, 2.1% hits | AID 1362; in the data active = inhibition above about 58%; tested in S. cerevisiae
Diaphorase act = activates diaphorase or chemically reduces, flagging diaphorase assay artifacts; Diaphorase/resazurin coupled assay, resorufin fluorescence, 16 min; active compounds read high; 1 = vehicle wells, 0 = NADH-free wells; activation factor at 20 µM; 190,000 compounds, 0.005% hits; AID 1229;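 active = diaphorase activity raised at least twofold by the compound at 20 µM; inactive = activation factor below 2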
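Material: bacterial diaphorase enzyme (C. kluyveri); amount: enzyme 0.07 U/mL final; reagent: NADH substrate 0.114 mM plus resazurin dye 0.1 mM, final; doses: single compound dose of 20 µM, 1% DMSO final; timing: 16 min enzyme reaction, ambient temperature; measured by: fluorescence of resorufin, 544 nm excitation, 590 nm emission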
PMI act = activators of human phosphomannose isomerase. 190,000 compounds, 0.005% hits. purified human PMI, coupled resazurin fluorescence, 20 min; active compounds read high; 1 = vehicle control, 0 substrate-free wells. P34949. activation factor at 20 µM;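 active = activation factor of 2 or more at 20 µM, relative to plate controls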
Target sequence (P34949 whole entry, looked up): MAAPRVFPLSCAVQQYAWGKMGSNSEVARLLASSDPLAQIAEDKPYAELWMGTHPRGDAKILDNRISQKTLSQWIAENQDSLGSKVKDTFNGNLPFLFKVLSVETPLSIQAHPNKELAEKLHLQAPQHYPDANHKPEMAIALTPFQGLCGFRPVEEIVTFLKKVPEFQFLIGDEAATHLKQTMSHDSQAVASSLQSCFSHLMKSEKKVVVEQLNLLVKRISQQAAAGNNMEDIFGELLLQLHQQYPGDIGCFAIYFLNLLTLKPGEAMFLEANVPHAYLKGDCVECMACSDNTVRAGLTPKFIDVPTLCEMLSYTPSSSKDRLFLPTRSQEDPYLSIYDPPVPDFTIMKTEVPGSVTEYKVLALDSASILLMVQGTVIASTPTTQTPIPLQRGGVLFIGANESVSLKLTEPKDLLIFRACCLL
Lmaj promast = inhibitors of Leishmania major promastigote growth | Leishmania major promastigotes, resazurin fluorescence viability | AID 1063 | inhibition, % at 10 µM | 200,000 compounds, 9% hits; in the data active = inhibition above about 50%;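 also: promastigotes grown with compound for 44 hours at 28 °C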
PMI act satM6P = activators of human phosphomannose isomerase at near-saturating mannose 6-phosphate; coupled PMI enzyme assay, resazurin fluorescence, 20 min; active compounds read high; 1 = untreated enzyme, 0 = substrate-free blank; P34949; activation factor at 20 µM; 190,000 compounds, 0.34% hits;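 active = activation factor of 2 or more at 20 µM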
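Material: human phosphomannose isomerase with PGI, G6PDH, diaphorase coupling enzymes. Quantity: 15 ng/mL PMI. Medium: HEPES pH 7.4 buffer with MgCl2 and Tween-20. Reagent: Near-saturating mannose-6-phosphate, 1.0 mM. Compound: 20 µM single dose. Times: enzyme reaction with compound 20 min at room temperature. Detection: resorufin fluorescence at Ex 544/Em 590 nm.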
* hit, by the source's call; . = no result given.

SMILES	WT yeast gro inh	Diaphorase act	PMI act	Lmaj promast	PMI act satM6P
COc1ccc(N2Cc3cccc(C(=O)NC(C)CCc4ccco4)c3C2=O)cc1 (centres undefined)	16	0.7	0.9	-3	0.9
CC(C)(C)c1ccc(COn2ccnc2)cc1	33	1	1	-5	1.1
Cc1cccc2cc(CN(CCCN(C)C)C(=S)NCCc3ccccc3)c(=O)[nH]c12	-13	1	0.9	65*	1
CCc1cc2cc(OC)ccc2nc1SCC(=O)NNC(=O)c1ccco1	3	0.8	1	-5	0.9
CC1CN(CCOc2ccc([N+](=O)[O-])cc2)CC(C)O1 (centres undefined)	-3	0.8	1.1	85*	1.1
Clc1ccc(C2CC(c3ccco3)n3ncnc3N2)cc1Cl (centres undefined)	4	1	1.1	51*	1.2
O=S(=O)(c1ccc(OCC(O)CN2CCc3ccccc3C2)cc1)N1CCOCC1 (centres undefined)	-2	0.8	0.9	62*	0.9
COc1ccc(C(=O)NC(=S)Nc2ccc(N3CCCC3)cc2)cc1	12	1	0.8	3	0.7
COc1cc(C)ccc1OCCOCCOc1cc(C)c(C)cc1Br	20	0.9	0.9	-2	0.9
Cc1cc(=O)oc2c(C(=O)/C=C/c3ccccc3)c(O)ccc12	2	1	1	52*	1
CCn1cc(CNC(=O)c2cccc([N+](=O)[O-])c2)c(C)n1	-19	1	1	-2	1.1
Cc1ccc(NC(=O)c2ccc(OC(=O)COc3ccc(Cl)cc3C)cc2)cc1	-1	1	1.1	-7	1
Cc1ccc(NC(=S)NC(NC(=O)c2ccccc2)C(Cl)(Cl)Cl)c(C)c1 (centres undefined)	30	1	0.7	96*	0.9
O=C(c1ccc(Cl)cc1)N1CCC(O)(CSc2ccccc2)CC1	16	0.8	0.8	10	0.8
Cc1onc(-c2ccccc2Cl)c1C(=O)Nc1ccc(CN2CCCC2)cc1	-17	1	1.2	99*	1.1
N#Cc1c(-c2ccccc2)nc(SCC(=O)Nc2nnc(C(F)(F)F)s2)[nH]c1=O	-4	0.9	1.2	-11	1.1
CCOC(=O)c1c(-c2ccc(-c3ccccc3)cc2)csc1NC(=O)CCN1CCOCC1	10	0.9	0.8	98*	0.9
CCOC(=O)c1cnc2c(C(=O)OC)cccc2c1NCc1ccco1	.	0.9	1	51*	1
N#Cc1c(-c2ccc(F)cc2)ccnc1N1CCOCC1	2	0.8	1	-4	1.1
CCc1nnc(NCC(=O)N2CCc3ccccc32)s1	-5	0.9	1.1	-1	2.2*
COc1cc(C(=O)c2c(C)c(CCC#N)n3ccccc23)cc(OC)c1OC	-10	1	1.2	14	1
CN(C(=O)Nc1cnc2ccccc2c1)c1ccccc1	-5	1	1	6	1
CCc1ccc(OCc2nnc(SCC(=O)Nc3cccc(C(=O)N4CCOCC4)c3)o2)cc1	-17	1	1.1	-8	1
CCOC(=O)c1sc2ccccc2c1NC(=O)c1coc2ccccc2c1=O	27	0.8	0.9	58*	1
COc1cc(C2C(C#N)=C(N)Oc3c2ccc2ccccc32)ccc1OCC(=O)Nc1ccc(C)cc1 (centres undefined)	1	0.9	0.8	69*	0.8
SMILES	WT yeast gro inh	Diaphorase act	PMI act	Lmaj promast	PMI act satM6P
COc1ccc(Cl)cc1NC(=S)N(CCN1CCOCC1)C1CCN(C(C)=O)CC1	-4	1	1.1	-6	1.1
CN(C)CCCNc1c2c(nc3cc(-c4cccc(F)c4)nn13)CCC2	-14	0.9	0.9	8	1
Cc1ccccc1CN(c1ccc(C(=O)N2CCc3ccccc3C2)cc1)S(C)(=O)=O	6	0.9	0.9	70*	0.9
O=C(NCCNC(=O)c1ccco1)c1ccc(F)cc1	-7	0.9	1	-3	1
COc1cc(CNc2nnnn2C)ccc1OCc1c(F)cccc1Cl	3	0.9	1	-11	1
O=C(CNc1cccc2ccccc12)N/N=C/c1ccc([N+](=O)[O-])o1	44	0.7	0.7	99*	0.4
COc1ccc(/C=N/OCC(=O)Nn2c(C)nc3ccccc3c2=O)cc1	-3	0.9	0.9	-4	0.9
CC1Cc2ccccc2N1C(=O)C1CCCCN1S(=O)(=O)c1ccccc1 (centres undefined)	1	0.9	1	3	1
c1ccc(COc2ccc(OCCCN3CCCCC3)cc2)cc1	16	0.9	1	100*	1
CCN(CC)S(=O)(=O)c1ccc(Cl)c(C(=O)N2CCc3ccccc32)c1	17	0.9	0.9	23	1
CCC(CC)c1nnc(NC(=O)c2ccc3ccccc3n2)s1	61*	0.8	0.9	78*	0.9
Cc1cc(N/N=C/c2cccc(Cl)c2)nc(NCc2ccccc2)n1	82*	0.9	0.8	77*	0.9
COCCNC(=S)N/N=C1\CC(C)CC(C)(C)C1 (centres undefined)	9	1	1.2	2	1.1
O=C(/C=C/c1c(F)cccc1Cl)Nc1ccncc1	24	0.9	0.9	43	0.9
c1ccc(OCc2noc(CN3CCC(C4CCCCC4)C3)n2)cc1 (centres undefined)	40	0.9	1	55*	1
CCN(CCNC(=O)Nc1ccc(Cl)cc1)c1ccccc1	41	0.8	0.8	96*	0.7
O=C(NCCC(c1ccccc1)c1ccccc1)c1cccs1	39	0.9	0.9	29	0.9
COc1cccc(OCCOCC(O)CN2CCN(Cc3ccc(Cl)cc3)CC2)c1 (centres undefined)	11	0.8	1.2	52*	1.2
Cc1occc1C(=O)Nc1nnc(-c2cccs2)s1	6	0.9	0.9	-5	1
O=C(CSc1nnc(-c2ccc(Cl)cc2)n1Cc1ccco1)c1cccs1	-2	0.7	1.1	80*	1.3
Cc1cccc2cc(CN(CC3CCCO3)C(=S)Nc3ccccc3)c(=O)[nH]c12 (centres undefined)	10	0.8	0.9	71*	0.9
CS(=O)(=O)N1N=C(c2cccs2)CC1c1ccc(Cl)o1 (centres undefined)	-5	0.8	1.1	-1	1.1
O=C1C=C(NCc2ccc3c(c2)OCO3)CC(c2ccccc2)C1 (centres undefined)	-13	0.7	0.9	-4	1
COc1cccc(CN(Cc2ccccc2F)S(=O)(=O)c2ccc(S(=O)(=O)NCc3ccccc3)cc2)c1	-1	0.9	0.8	15	0.9
O=C(CN1CCCCC1)Nc1ccc(F)c(Cl)c1	9	0.9	0.9	-6	0.9
CCOC(=O)c1c(NC(=O)C2=C(C)NC(=S)NC2c2ccc(C)cc2)sc(C)c1C (centres undefined)	8	0.9	0.9	81*	0.9
CCCN(CCC)c1nc(N)nc(-c2cc(Cl)ccc2OC)n1	23	0.7	0.8	58*	0.8
